Source: ChEMBL document CHEMBL2203056, “Antimutagenic thio compounds from Sisymbrium officinale” (J Nat Prod, 2012)

Assays:
[1] = Solubility of the compound up to 110 ug/mL; assay type: physicochemical
Outline: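 Compounds dissolved in DMSO by sonication, stock up to 12 mg/mL. Insolubility in the final assay mixture judged as a precipitate visible to the unaided eye.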

[2] = Cytotoxicity against Escherichia coli WP2 (trpE65 deltauvrA) assessed as cell viability up to 10 to 300 ug/mL after 72 hrs in presence of 25 ug/plate 2-aminofluorene and metabolic activation system S9; assay type: ADME, organism-based; details: read-out: Activity
[3] = Cytotoxicity against Escherichia coli WP2 (trpE65 deltauvrApKM101) assessed as cell viability up to 10 to 300 ug/mL after 72 hrs in presence of 25 ug/plate 2-aminofluorene and metabolic activation system S9; assay type: ADME, organism-based; details: read-out: Activity
Escherichia coli [4] = assay: Antimutagenic activity in Escherichia coli WP2 (trpE65) assessed as maximal inhibition of 2-aminofluorene-induced mutagenic effect at 10 to 300 ug/plate after 72 hrs in presence of metabolic activation system S9 by Ames test; assay type: functional
Outline: (§1)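 Preincubation Ames test with E. coli WP2 strains, from 16 h overnight cultures at 37 °C (about 2 × 10^9 bacteria/mL). Culture, mutagen, test substance (DMSO, 2% v/v vehicle) and either S9 mix (phenobarbital/β-naphthoflavone-induced rat liver) or 0.1 M phosphate buffer were shaken 30 min at 37 °C. Mutagens were MMS 1700 μg/plate without S9, and 2AA or 2AF 25 μg/plate with S9. Then top agar with 0.5 mM tryptophan on minimal agar, 72 h at 37 °C; tryptophan-independent revertants scored. Inhibition = 100 − (T/M × 100). Triplicates, at least two experiments.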

Escherichia coli [5] = assay: Antimutagenic activity in Escherichia coli WP2 (trpE65 deltauvrApKM101) assessed as maximal inhibition of 2-aminoanthracene-induced mutagenic effect at 10 to 300 ug/plate after 72 hrs in presence of metabolic activation system S9 by Ames test; assay type: functional; outline: as §1
Escherichia coli [6] = assay: Antimutagenic activity in Escherichia coli WP2 (trpE65 deltauvrA) assessed as maximal inhibition of methyl methane sulfonate-induced mutagenic effect at 10 to 300 ug/plate after 72 hrs in absence of metabolic activation system S9 by Ames test; assay type: functional; outline: as §1
[7] = Cytotoxicity against Escherichia coli WP2 (trpE65) assessed as cell viability up to 10 to 300 ug/mL after 72 hrs in presence of 25 ug/plate 2-aminofluorene and metabolic activation system S9; assay type: ADME, organism-based; details: read-out: Activity
Outline: (§2)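 Viability check on the antimutagenicity mixtures. Culture, mutagen (MMS 1700 μg/plate; 2AA or 2AF 25 μg/plate with S9 mix), test substance and S9 mix or 0.1 M phosphate buffer were shaken 30 min at 37 °C. Mixtures were diluted to 2 × 10^3 cells/mL, plated in top agar on nutrient agar and incubated 72 h at 37 °C. Colonies counted and compared with the solvent-only negative control.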

Escherichia coli [8] = assay: Antimutagenic activity in Escherichia coli WP2 (trpE65) assessed as maximal inhibition of methyl methane sulfonate-induced mutagenic effect at 10 to 300 ug/plate after 72 hrs in absence of metabolic activation system S9 by Ames test; assay type: functional; outline: as §1
[9] = Cytotoxicity against Escherichia coli WP2 (trpE65) assessed as cell viability up to 10 to 300 ug/mL after 72 hrs in presence of 1700 ug/plate methyl methane sulfonate; assay type: organism-based; details: Escherichia coli WP2 (trpE65) cells, read-out: Activity; outline: as §2
[10] = Cytotoxicity against Escherichia coli WP2 (trpE65 deltauvrA) assessed as cell viability up to 10 to 300 ug/mL after 72 hrs in presence of 1700 ug/plate methyl methane sulfonate; assay type: organism-based; details: Escherichia coli WP2 (trpE65 deltauvrA) cells, read-out: Activity; outline: as §2
[11] = Cytotoxicity against Escherichia coli WP2 (trpE65 deltauvrA) assessed as cell viability up to 10 to 300 ug/mL after 72 hrs in presence of 25 ug/plate 2-aminoanthracene and metabolic activation system S9; assay type: ADME, organism-based; details: read-out: Activity; outline: as §2
[12] = Cytotoxicity against Escherichia coli WP2 (trpE65 deltauvrApKM101) assessed as cell viability up to 10 to 300 ug/mL after 72 hrs in presence of 1700 ug/plate methyl methane sulfonate; assay type: organism-based; details: Escherichia coli WP2 (trpE65 deltauvrApKM101) cells, read-out: Activity; outline: as §2
[13] = Cytotoxicity against Escherichia coli WP2 (trpE65 deltauvrApKM101) assessed as cell viability up to 10 to 300 ug/mL after 72 hrs in presence of 25 ug/plate 2-aminoanthracene and metabolic activation system S9; assay type: ADME, organism-based; details: read-out: Activity; outline: as §2
Escherichia coli [14] = assay: Antimutagenic activity in Escherichia coli WP2 (trpE65 deltauvrA) assessed as maximal inhibition of 2-aminoanthracene-induced mutagenic effect at 10 to 300 ug/plate after 72 hrs in presence of metabolic activation system S9 by Ames test; assay type: functional; outline: as §1
Escherichia coli [15] = assay: Antimutagenic activity in Escherichia coli WP2 (trpE65 deltauvrApKM101) assessed as maximal inhibition of methyl methane sulfonate-induced mutagenic effect at 10 to 300 ug/plate after 72 hrs in absence of metabolic activation system S9 by Ames test; assay type: functional; outline: as §1
[16] = Cytotoxicity against Escherichia coli WP2 (trpE65) assessed as cell viability up to 10 to 300 ug/mL after 72 hrs in presence of 25 ug/plate 2-aminoanthracene and metabolic activation system S9; assay type: ADME, organism-based; details: read-out: Activity

CC(C)/C(=N/OS(=O)(=O)O)S[C@@H]1O[C@H](CO)[C@@H](O)[C@H](O)[C@H]1O [GLUCOPUTRANJIVIN]
solubility [1]: soluble | viability at 72 h [2]: 77% | viability at 72 h [3]: 93% | inhibition (INH) (Escherichia coli [4]): 61.6% | inhibition (INH) (Escherichia coli [5]): 21.5% | inhibition (INH) (Escherichia coli [6]): 44.6% | viability at 72 h [7]: 77% | inhibition (INH) (Escherichia coli [8]): 32.8% | viability at 72 h [9]: 80% | viability at 72 h [10]: 82% | viability at 72 h [11]: 77% | viability at 72 h [12]: 80% | viability at 72 h [13]: 93% | inhibition (INH) (Escherichia coli [14]): 80.1% | inhibition (INH) (Escherichia coli [15]): 38.5% | viability at 72 h [16]: 77%

CC(C)N=C=S [ISOPROPYL ISOTHIOCYANATE]
solubility [1]: soluble | viability at 72 h [2]: 77% | viability at 72 h [3]: 93% | inhibition (INH) (Escherichia coli [4]): 57.9% | inhibition (INH) (Escherichia coli [5]): 18.6% | inhibition (INH) (Escherichia coli [6]): 45.7% | viability at 72 h [7]: 77% | inhibition (INH) (Escherichia coli [8]): 9.7% | viability at 72 h [9]: 80% | viability at 72 h [10]: 82% | viability at 72 h [11]: 77% | viability at 72 h [12]: 80% | viability at 72 h [13]: 93% | inhibition (INH) (Escherichia coli [14]): 81.9% | inhibition (INH) (Escherichia coli [15]): 32.9% | viability at 72 h [16]: 77%
